Results from PubChem BioAssay AID624042 (Vanderbilt High Throughput Screening Facility, 2012).
pEC50: −log10 of the molar value.

Target: G protein-activated inward rectifier potassium channel 2 (Homo sapiens) + G protein-activated inward rectifier potassium channel 1 (Homo sapiens) (UniProt P48051+P48549)
Assay: GIRK1/2 activation independent of G-protein coupling, dose response, mechanism study for GIRK activator project, cell-based, HEK-293 hGIRK1/2, pertussis toxin-treated, thallium flux, FluoZin-2 (AID 624042)
Conditions: HEK-293 hGIRK1/2 PTX-treated
Method in brief: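 Assay system: HEK-293 cells stably expressing rmGlu8 and human GIRK1/2, PTX-treated | Buffer or medium: 400 ng/mL PTX during overnight pretreatment | Doses: Serial dilution series of test compounds | Incubation: PTX pretreatment overnight at 37 °C, compounds 4 min before thallium | Signal: FluoZin-2 thallium-flux fluorescence, 1 Hz | Benchmarks: Vehicle wells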

Sequence of G protein-activated inward rectifier potassium channel 2 (Homo sapiens) + G protein-activated inward rectifier potassium channel 1 (Homo sapiens) (P48051 whole entry, looked up): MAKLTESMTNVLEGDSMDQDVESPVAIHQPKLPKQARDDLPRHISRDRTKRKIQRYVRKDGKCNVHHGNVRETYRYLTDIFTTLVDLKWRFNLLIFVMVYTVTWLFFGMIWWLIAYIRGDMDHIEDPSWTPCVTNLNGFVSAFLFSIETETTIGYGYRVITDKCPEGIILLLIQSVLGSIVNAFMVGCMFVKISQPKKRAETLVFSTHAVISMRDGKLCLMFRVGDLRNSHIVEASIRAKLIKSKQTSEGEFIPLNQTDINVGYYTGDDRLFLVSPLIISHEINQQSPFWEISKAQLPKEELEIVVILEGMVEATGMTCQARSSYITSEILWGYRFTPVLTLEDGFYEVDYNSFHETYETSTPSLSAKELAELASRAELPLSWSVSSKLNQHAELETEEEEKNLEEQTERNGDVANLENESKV
Sequence of G protein-activated inward rectifier potassium channel 2 (Homo sapiens) + G protein-activated inward rectifier potassium channel 1 (Homo sapiens) (P48549 whole entry, looked up): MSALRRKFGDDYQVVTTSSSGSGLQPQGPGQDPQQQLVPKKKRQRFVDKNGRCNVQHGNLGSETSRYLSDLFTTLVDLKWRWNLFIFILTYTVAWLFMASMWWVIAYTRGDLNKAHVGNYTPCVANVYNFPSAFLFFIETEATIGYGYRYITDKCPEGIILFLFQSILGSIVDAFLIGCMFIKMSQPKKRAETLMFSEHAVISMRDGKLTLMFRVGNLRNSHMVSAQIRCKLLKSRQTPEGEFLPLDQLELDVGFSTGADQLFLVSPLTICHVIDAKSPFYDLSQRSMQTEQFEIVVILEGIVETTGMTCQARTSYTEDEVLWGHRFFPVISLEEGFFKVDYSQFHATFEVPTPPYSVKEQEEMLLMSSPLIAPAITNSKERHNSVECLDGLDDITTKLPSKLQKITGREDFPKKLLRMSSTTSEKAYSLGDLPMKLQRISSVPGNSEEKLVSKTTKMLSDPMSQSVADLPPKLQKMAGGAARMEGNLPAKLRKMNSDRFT

Row | SMILES | pEC50
1 | Cc1ccc(NC(=O)Cc2ccccc2Cl)cc1S(=O)(=O)N(C)C | 5.66
2 | Cc1ccc(-c2nnn(CC(=O)NC3CC4CCC3C4)n2)cc1 (centres undefined) | 5.37
3 | CCOc1ccccc1Nc1nnc(Cc2ccccc2Cl)c(=O)[nH]1 | 5.73
4 | Cc1cc(NC(=O)Nc2ccccc2)n(-c2ccccc2)n1 | 5.44
